Calls of active or inactive are those of the source. The rule behind the calls is not given here.
Tests used:
[1] = Cytotoxicity against human HuH7 cells measured after 24 hrs by CellTiter-Glo luminescent cell viability assay; assay type: cell-based, Huh-7
Method in brief: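 DENV2-infected Huh7 cells treated across a concentration range; cell viability read 24 h later. CC50 (50% cytotoxicity) derived by non-linear regression; mean ± SD of experimental duplicates, n ≥ 2 repeats.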

dengue virus type 2 [2] = assay: Antiviral activity against Dengue virus serotype 2 replicon harboring GVD mutant infected in HuH7 cells assessed as reduction in viral RNA translation at 2 uM measured at 6 hrs post infection by luciferase reporter gene assay relative to control; assay type: functional; set-up: scale not given: the % may be the effect or the level left
Method in brief: (§1)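 Huh7 cells transfected with in vitro-transcribed nonreplicative DENV2(GVD) reporter replicon RNA, then treated immediately with compound at 2 or 10 μM. Intracellular firefly luciferase activity read 6 h post-transfection as a measure of RNA translation and expressed relative to DMSO-treated samples. Mean ± SD of experimental duplicates, n = 3 repeats.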

dengue virus type 2 [3] = assay: Antiviral activity against Dengue virus serotype 2 strain New Guinea C infected in HuH7 cells assessed as reduction in log-fold change by measuring focus forming unit at 2 uM measured at 24 hrs post infection by focus forming assay relative to control; assay type: functional, Thailand/NGS-C/1944
Method in brief: (§2)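 DENV2-infected Huh7 cells treated with compound at 2 or 10 μM. Infectious virus secreted into culture supernatants at 24 h post-infection/treatment was titred by focus-forming assay. Result expressed as log-fold change relative to DMSO treatment.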

dengue virus type 2 [4] = assay: Antiviral activity against Dengue virus serotype 2 strain New Guinea C infected in HuH7 cells assessed as reduction in log-fold change by measuring focus forming unit at 10 uM measured at 24 hrs post infection by focus forming assay relative to control; assay type: functional, Thailand/NGS-C/1944; method in brief: as §2
dengue virus type 2 [5] = assay: Antiviral activity against Dengue virus serotype 2 replicon harboring GVD mutant infected in HuH7 cells assessed as reduction in viral RNA translation at 10 uM measured at 6 hrs post infection by luciferase reporter gene assay relative to control; assay type: functional; set-up: scale not given: the % may be the effect or the level left; method in brief: as §1
[6] = Half life in mouse hepatic microsomes at 1 uM in presence of NADPH by LC-MS/MS method; assay type: ADME, Microsome; details: liver microsomes
Method in brief: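 Compound incubated with mouse liver microsomes; half-life (T1/2, min) of the compound reported as a measure of metabolic stability.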

dengue virus type 2 [7] = assay: Antiviral activity against Dengue virus serotype 2 strain New Guinea C infected in HuH7 cells at […] to 10 uM measured at 24 hrs post infection by focus forming assay; assay type: functional, cell-based; details: Thailand/NGS-C/1944
Method in brief: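 Huh7 cells infected with DENV2, then treated with compound; screened at 2 and 10 μM. Infectious virus secreted into supernatant at 24 h post-infection/treatment titrated by focus-forming assay; expressed as log-fold change relative to DMSO. IC90 (1-log10 drop in infectious progeny) from concentration range by non-linear regression; mean ± SD of experimental duplicates, n ≥ 2 repeats.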

SMILES	CC50 at 24 h [1] [µM]	Activity (dengue virus type 2 [2]) [%]	Activity (dengue virus type 2 [3]) [log10FFU/ml]	Activity (dengue virus type 2 [4]) [log10FFU/ml]	Activity (dengue virus type 2 [5]) [%]	half-life at 1 µM [6] [min]	Activity (dengue virus type 2 [7])
C=CC(=O)Nc1cc(-n2c3c(ccc2=O)CCc2ccc(-c4ccc5ccncc5c4)cc2-3)ccc1C	> 160	77	0.5	0.1	88		
C=CC(=O)Nc1cc(-n2c(=O)ccc3cnc4ccc(-c5cn[nH]c5)cc4c32)ccc1C	77	29	0.8	4	76	6.5	
C=CC(=O)Nc1cc(-n2c(=O)ccc3cnc4ccc(N5CCN(c6ccccc6)CC5)cc4c32)ccc1C	44	0	0.1	0	2	5	
C=CC(=O)N1CCc2ccc(-n3c(=O)n(C)c4cnc5ccc(-c6ccc7ccncc7c6)cc5c43)cc21	126	77	2	4	98	2	
C=CC(=O)Nc1cc(-n2c(=O)ccc3cnc4ccc(-c5cnn(C)c5)cc4c32)ccc1C(=O)N(C)C	83	4	2	4	93		
C=CC(=O)N1CCC[C@@H](n2nc(-c3ccc(Oc4ccccc4)cc3)c3c(N)ncnc32)C1							inactive
C=CC(=O)Nc1cc(-n2c(=O)ccc3cnc4ccc(-c5cnn(C)c5)cc4c32)ccc1F	105	97	4	4	99	4.5	
C=CC(=O)N1CCc2ccc(N3C(=O)NCc4cnc5ccc(-c6cnn(C)c6)cc5c43)cc21	68	49	0.1	0.8	53	2	
C=CC(=O)Nc1cc(-n2c(=O)ccc3cnc4ccc(-c5ccc(NS(C)(=O)=O)cc5)cc4c32)ccc1C							inactive
Cc1ccc(-n2c(=O)ccc3ccc4ccc(-c5ccc6ccncc6c5)cc4c32)cc1NC(=O)/C=C/CN(C)C	21	17	3.3	4	66	6.3	
C=CC(=O)Nc1cc(-n2c(=O)ccc3cnc4ccc(-c5ccc6c(c5)OCO6)cc4c32)ccc1C	46	32	2.8	4	94	2.7	
C=CC(=O)Nc1cc(-n2c(=O)ccc3cnc4ccc(-c5cnc6ccccc6c5)cc4c32)ccc1C	> 160	82	2.7	4	95	1.3	
C=CC(=O)Nc1cc(-n2c3c(ccc2=O)CCc2ccc(-c4cnn(C)c4)cc2-3)ccc1C	> 160	49	0.5	1	60		

— ChEMBL document CHEMBL4041550, “Structure-Activity Relationship Study of QL47: A Broad-Spectrum Antiviral Agent” (ACS Med Chem Lett, 2017)
